# RanGTP-Imp inh: inhibitors of RanGTP-importin-beta interaction, primary screen, biochemical, FRET, CFP-Ran, YFP-importin-beta, homogeneous. inhibition, % (test concentration not listed). 300,000 tested, 1.1% active. cell-free CFP-Ran/YFP-importin-beta FRET ratio;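 active means more than half of the replicate wells show a fall in the fluorescence ratio signal beyond about 16%, limit read from the data, passing the limit was not always enough; inconclusive means exactly half of the replicate wells pass the set limit; inactive means fewer than half of replicates pass the limit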;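 further: 0% = DMSO wells and 100% = Ran loaded with GDP instead of GTP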
# Runt-CBFb FRET: blocks binding of human RUNX1 Runt domain to CBFb; Cerulean-Runt/Venus-CBFb FRET ratio 530/480, 1 h; Q01196+Q13951; 220,000 tested, 0.46% active; inhibition, % at 20 µM;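 active means inhibition over about 50% at 20 µM in the single-dose screen, limit read from the data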;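 further: 0% = DMSO wells and 100% = excess unlabeled CBFb competitor control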
#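 Assay system: Cerulean-tagged RUNX1 Runt domain (FRET donor) fusion protein / Amount: 100 nM each of Venus-CBFb and Cerulean-Runt domain / Medium: Tris buffer pH 7.5 with salts and BSA / Also added: Venus-CBFb 100 nM / Schedule: 1 h complex formation plus 1 h compound treatment, room temperature / Signal: FRET fluorescence / Read-out: loss of energy transfer signal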
# eIF4E-4G inh: eIF4E/eIF4G interaction inhibition in translation initiation | 220,000 tested, 0.37% active | inhibition, % at 21.7 µM | TR-FRET eIF4E-eIF4GI(517-606) binding, 2 h | P63073+Q04637;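 active means inhibition above about 30%, limit read from the data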;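 further: 0% = full FRET control wells and 100% = background wells lacking eIF4GI fragment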
# Hck Nef HTS: inhibitors of human Hck kinase activated by Nef | P08631 | Recombinant Hck-YEEI plus Nef, Z-Lyte FRET kinase assay | inhibition, % at 20 µM | 220,000 tested, 0.68% active | AID 463187;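 active means Hck-Nef kinase inhibition above about 50%, limit read from the data; inactive means inhibition below that limit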;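 further: 0% = DMSO with Hck plus Nef and 100% = Hck alone without Nef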
# Target sequence (P08631 whole entry, looked up): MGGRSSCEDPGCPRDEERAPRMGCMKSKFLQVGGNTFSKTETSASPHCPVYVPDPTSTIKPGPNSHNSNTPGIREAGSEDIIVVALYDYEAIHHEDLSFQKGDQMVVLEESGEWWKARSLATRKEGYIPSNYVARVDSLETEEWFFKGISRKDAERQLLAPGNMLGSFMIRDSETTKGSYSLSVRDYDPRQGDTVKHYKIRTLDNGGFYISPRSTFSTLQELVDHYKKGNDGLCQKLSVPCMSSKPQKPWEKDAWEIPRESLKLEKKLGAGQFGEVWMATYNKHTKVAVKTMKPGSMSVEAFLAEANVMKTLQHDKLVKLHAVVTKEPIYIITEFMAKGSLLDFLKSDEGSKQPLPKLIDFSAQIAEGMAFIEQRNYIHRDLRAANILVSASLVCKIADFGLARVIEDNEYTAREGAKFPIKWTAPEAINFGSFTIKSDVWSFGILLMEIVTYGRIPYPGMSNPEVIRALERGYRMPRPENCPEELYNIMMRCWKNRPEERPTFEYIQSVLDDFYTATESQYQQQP
# PERK inhibitor: inhibitors of human PERK kinase; CHO PERK-DD fusion, SEAP luminescence translation reporter; AID 1416; inhibition, % at 5.6 µM; 220,000 tested, 0.17% active; Q9NZJ5;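 active means inhibition above the mean inhibition of all tested compounds plus 3 SD, set separately per screening campaign, cut at about 2.9% in these data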;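 further: PERK kinase domain activated by AP20187 dimerizer at 100 nM; 0% = DMSO with dimerizer and 100% = rapamycin at 8.4 µM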
# Runt-SMMHC FRET: Runt domain-CBFb-SMMHC interaction inhibition | 220,000 tested, 0.74% active | AID 1434 | inhibition, % at 20 µM | Q01196+Q13951 | Cerulean-Runt/Venus-CBFb-SMMHC FRET ratio 530/480, 1 h;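 active means mean inhibition across duplicate retests at 20 µM reaching about 50%, limit read from the data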;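 further: 0% = DMSO wells and 100% = wells with excess untagged CBFb-SMMHC; inhibitors lower the FRET ratio by blocking Runt binding to CBFb-SMMHC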
# * marks the source's active call; other numbers are inactive results; ? = inconclusive; nt = no result shown; [ ] = another dose, or the depositor's remark. Hits are enriched below; roughly 2.2% of the tested compounds scored in any of these assays.
SMILES,RanGTP-Imp inh,Runt-CBFb FRET,eIF4E-4G inh,Hck Nef HTS,PERK inhibitor,Runt-SMMHC FRET
COC(=O)[C@@](C)(O)C1(C(=O)SC(C)(C)C)CC1,-2.8,nt,nt,nt,nt,nt
COc1ccc(/C=c2\s/c(=C(/C#N)C(=O)NCc3ccco3)n(-c3ccccc3)c2=O)cc1,82.9*,-154.2,2.0,8.1,-0.3,-126.2
N#C/C(=C\c1c(N2CCCCCC2)nc2ccccn2c1=O)C(=O)NC1CCS(=O)(=O)C1 (stereo not drawn),0.2,4.1,-0.2,5.8,0.9,82.3*
CCN(CC)C(=O)Cn1cc(C(=O)C(=O)N2CCN(c3ccc([N+](=O)[O-])cc3)CC2)c2ccccc21,3.3,nt,nt,nt,nt,nt
Cc1cccn2c(=O)c3cc(C(=O)NCCCn4ccnc4)n(C)c3nc12,3.6,2.3,10.2,19.4,-0.4,10.9
COc1cc(O)cc2cc3c(c(O)c12)C(=O)CC(C)(O)O3 (stereo not drawn),nt,-62.5,70.8*,24.3,nt,-100.3
CC(=O)Oc1ccc2c(c1)OC(c1ccccc1)CC21CC(C)(C)NC(=S)N1 (stereo not drawn),-2.6,-2.7,39.0*,-2.0,0.5,3.4
O=C(COC(=O)c1ccc(=O)[nH]c1)Nc1cccc(S(=O)(=O)N2CCOCC2)c1,2.1,1.7,7.2,-7.2,2.9*,-2.0
Cc1cc(NC(=O)c2cc(C(C)(C)C)oc2C)no1,0.3,-0.1,-6.3,10.2,-1.4,-1.1
O=C1OC(c2ccc(Cl)cc2)=C/C1=C/c1cccnc1,3.6,nt,nt,nt,nt,nt
CCOc1ccccc1OCCOc1ccccc1CC,3.6,-1.8,-1.4,0.1,0.7,-0.5
CCOC(=O)N1CCc2c(sc3c2C(=O)NC(c2ccccc2)N3)C1 (stereo not drawn),7.3,10.9,-6.8,5.1,0.7,13.1
CCC(=O)Nc1nn(C)c2nc3c(C)cccc3cc12,22.5*,17.7,-5.9,23.3,0.2,86.5
COc1ccc(NC(=O)C(NS(=O)(=O)c2ccc3c(c2)CCCN3C(C)=O)C(C)C)c(OC)c1 (stereo not drawn),-0.9,-2.3,-1.0,1.7,0.1,1.6
NC(=O)c1nsc(C(=O)N(CCc2ccccc2)C(C(=O)NC2CCCC2)c2ccco2)c1N (stereo not drawn),88.5*,4.3,5.9,0.2,-2.0,5.7
Cc1ccc(S(=O)(=O)CCC(=O)NCc2ccccc2Cl)cc1,1.1,-2.5,60.4*,3.1,0.7,-0.5
COc1cccc(C(=O)COC(=O)c2ccc(NC(=O)c3ccccc3)cc2)c1,4.6,nt,nt,-0.6,2.4,nt
N#CC1=C(N)SC(N)=C(C#N)C1c1ccc(C(F)(F)F)cc1,23.9*,37.6,3.7,2.2,0.1,40.8
CCCc1cc(SCC(=O)Nc2c(C)n(C)n(-c3ccccc3)c2=O)n2c(nc3ccccc32)c1C#N,7.5,10.2,-80.8,1.0,-0.7,63.2
Cc1ccc(CCNC(=O)C2CCC(=O)N2CCc2ccccc2)cc1 (stereo not drawn),1.0,nt,nt,nt,nt,nt
N=c1c(C(=O)NCC2CCCO2)cc2c(=O)n3ccccc3nc2n1Cc1ccccc1Cl (stereo not drawn),187.7*,nt,nt,nt,nt,nt
Cc1cc([N+](=O)[O-])nn1CC(=O)NCc1nc2ccccc2[nH]1,173.6*,1.0,3.5,25.5,1.0,-0.5
O=C1C(=O)N(CCN2CCOCC2)C(c2ccccn2)/C1=C(/O)c1ccc(F)cc1 (stereo not drawn),19.1*,5.4,-10.3,-0.2,0.3,3.5
O=C1N(c2ccccc2)C[C@@H]2C[C@@H](c3cc4ccccc4o3)N3CCC[C@@]123,6.2,-0.5,2.4,13.2,1.1,-0.1
CN(C)S(=O)(=O)Nc1ccccn1,-0.1,1.2,54.9*,12.1,1.8,-6.5
SMILES,RanGTP-Imp inh,Runt-CBFb FRET,eIF4E-4G inh,Hck Nef HTS,PERK inhibitor,Runt-SMMHC FRET
CCNc1nc(NC(C)C)nc(Oc2ccc(OCCOc3ccccc3)nn2)n1,2.1,-242.9,57.5*,2.4,-0.1,-0.2
CCn1c(=O)n(CC)c2cc(N3CCCC3)c(NC(=O)c3ccc(OC)c(Br)c3)cc21,5.9,nt,nt,nt,nt,nt
COc1ccc(-n2c(SC)nc3sc4c(c3c2=O)CCN(C)C4)cc1,-27.8,nt,nt,nt,nt,nt
Cc1ccc(S(=O)(=O)C(C#N)c2nc3ccccc3nc2N2CCCCC2)cc1 (stereo not drawn),nt,-39.4,nt,nt,nt,-111.2
COc1cc([N+](=O)[O-])ccc1NC(=O)N1CCCCCC1,-2.3,nt,nt,nt,nt,nt
CCc1ccccc1NC(=S)N(Cc1ccco1)C(C)c1cccs1 (stereo not drawn),1.1,1.0,1.6,-5.5,-0.3,1.8
Cc1ccnc(NS(=O)(=O)c2ccc(N3C(=O)c4c(Cl)c(Cl)c(Cl)c(Cl)c4C3=O)cc2)n1,0.7,-2.0,3.6,-0.7,0.0,-2.8

# Compound activity as filed in PubChem.
